# Measured values as given in ChEMBL document CHEMBL3228016, “Antiallergy agents. 1. 1,6-Dihydro-6-oxo-2-phenylpyrimidine-5-carboxylic acids and esters” (1979).
# Test system: Rattus norvegicus
# Test: Antiallergic activity in po dosed Sprague-Dawley rat passive cutaneous analphylaxis model assessed as inhibition of allergic response administered 10 mins prior to antigen challenge
# Format: functional
# Settings: read-out: ID50 (the source's name)
# Outline: (§1)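 Modified Ovary rat passive cutaneous anaphylaxis screen in male Sprague-Dawley rats, with 24 h between sensitization and antigen challenge. Acidic compounds were dissolved in aqueous NaHCO3 where possible; others were suspended in aqueous sodium citrate with Tween 40/sodium carboxymethylcellulose. Dosing was iv 1 min or po 10 min before challenge. ID50 is the dose giving 50% inhibition of the response; significance was p ≤ 0.05 by Student's t test.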
row,Structure (SMILES),ED50
1,O=C(O)c1cnc(-c2ccccc2OCc2ccccc2)[nH]c1=O,5 mg/kg
2,CCOc1ccc(S(=O)(=O)N(C)C(C)C)cc1-c1ncc(C(=O)O)c(=O)[nH]1,> 10 mg/kg
3,CCOc1ccccc1-c1ncc(C(=O)O)c(=O)n1C,> 50 mg/kg
4,C[S+]([O-])c1ccccc1-c1ncc(C(=O)O)c(=O)[nH]1 (configuration not stated),> 5 mg/kg
5,CSc1ccccc1-c1ncc(C(=O)O)c(=O)[nH]1,> 20 mg/kg
6,COc1nc(-c2ccccc2)ncc1C(=O)O,> 10 mg/kg
7,CCOC(=O)C(=O)Nc1ccc(OCC)c(-c2ncc(C(=O)O)c(=O)[nH]2)c1,25 mg/kg
8,COc1ccccc1-c1ncc(C(=O)O)c(=O)[nH]1,10 mg/kg
9,O=C(O)c1cnc(-c2ccccc2F)[nH]c1=O,5 mg/kg
10,CCOC(=O)c1cnc(-c2ccccc2OCC(C)C)[nH]c1=O,3 mg/kg
11,COc1ccc(OC)c(-c2ncc(C(=O)O)c(=O)[nH]2)c1,1 mg/kg
12,CCCOc1ccccc1-c1ncc(C(=O)OCC)c(=O)[nH]1,5 mg/kg
13,CCOC(=O)c1cnc(-c2cccc3c2OC(C)C3)[nH]c1=O (racemic),5 mg/kg
14,CCOc1cccc(-c2ncc(C(=O)O)c(=O)[nH]2)c1,5 mg/kg
15,COc1ccc(-c2ncc(C(=O)O)c(=O)[nH]2)c(OC)c1,5 mg/kg
16,C=CCOc1ccccc1-c1ncc(C(=O)O)c(=O)[nH]1,0.5 mg/kg
17,CCOC(=O)c1cnc(-c2cccc(OC)c2)nc1O,10 mg/kg
18,CCOC(=O)c1cnc(-c2ccccc2F)[nH]c1=O,> 10 mg/kg
19,Cn1c(-c2ccccc2)ncc(C(=O)O)c1=O,50 mg/kg
20,Nc1ccccc1-c1ncc(C(=O)O)c(=O)[nH]1,50 mg/kg
21,CCOc1ccc(Cl)cc1-c1ncc(C(=O)O)c(=O)[nH]1,0.5 mg/kg
22,CCOC(=O)c1cnc(-c2ccc(Cl)cc2)[nH]c1=O,> 30 mg/kg

row,Structure (SMILES),ED50
1,CCOC(=O)c1cnc(-c2cc(S(=O)(=O)N(CC)CC)ccc2OCC)[nH]c1=O,10 mg/kg
2,CCOc1ccc(S(=O)(=O)N(C)C)cc1-c1ncc(C(=O)O)c(=O)[nH]1,> 50 mg/kg
3,CCOc1ccc(S(N)(=O)=O)cc1-c1ncc(C(=O)O)c(=O)[nH]1,> 50 mg/kg
4,CCOc1ccc(OC)cc1-c1ncc(C(=O)O)c(=O)[nH]1,0.2 mg/kg
5,O=C(O)c1cnc(-c2ccccc2)[nH]c1=O,50 mg/kg
6,CCOC(=O)c1cnc(-c2ccccc2)nc1OC,> 5 mg/kg
7,CCOc1ccc(C(=O)O)cc1-c1ncc(C(=O)O)c(=O)[nH]1,25 mg/kg
8,CCOC(=O)c1cnc(-c2ccccc2OC(C)CC)[nH]c1=O (configuration not stated),0.5 mg/kg
9,COc1cccc(-c2ncc(C(=O)O)c(=O)[nH]2)c1,10 mg/kg
10,CCOc1ccccc1-c1nc(=O)c(C(=O)O)cn1C,> 40 mg/kg
11,CCOC(=O)c1cnc(-c2cc(N)ccc2OCC)[nH]c1=O,0.5 mg/kg
12,CCCCCOc1ccccc1-c1ncc(C(=O)OCC)c(=O)[nH]1,2 mg/kg
13,O=C(O)c1cnc(-c2ccccc2Cl)[nH]c1=O,5 mg/kg
14,COc1ccc(-c2ncc(C(=O)O)c(=O)[nH]2)cc1,> 5 mg/kg
15,CC1Cc2cccc(-c3ncc(C(=O)O)c(=O)[nH]3)c2O1 (racemic),5 mg/kg
16,CCOC(=O)c1cnc(-c2cc(S(N)(=O)=O)ccc2OCC)[nH]c1=O,50 mg/kg
17,CCOC(=O)c1cnc(-c2cc(S(=O)(=O)N(C)C)ccc2OCC)[nH]c1=O,50 mg/kg
18,CCOC(=O)c1cnc(-c2ccc(C(F)(F)F)cc2)[nH]c1=O,> 5 mg/kg
19,CCOC(=O)c1cnc(-c2cccc(C(F)(F)F)c2)[nH]c1=O,50 mg/kg
20,CCOC(=O)c1ccc(OCC)c(-c2ncc(C(=O)OCC)c(=O)[nH]2)c1,1 mg/kg
21,CCOC(=O)c1cnc(-c2ccccc2OC)[nH]c1=O,10 mg/kg
22,CCOC(=O)c1cnc(-c2cc(Cl)ccc2OCC)[nH]c1=O,0.5 mg/kg

row,Structure (SMILES),ED50
1,CCOC(=O)c1cnc(-c2cccc(OCC)c2)[nH]c1=O,50 mg/kg
2,CCOC(=O)c1cnc(-c2ccccc2OCC)n(C)c1=O,> 40 mg/kg
3,CCCCOc1ccccc1-c1ncc(C(=O)O)c(=O)[nH]1,0.5 mg/kg
4,O=C(O)c1cnc(-c2ccccc2[N+](=O)[O-])[nH]c1=O,> 50 mg/kg
5,CC(C)Oc1ccccc1-c1ncc(C(=O)O)c(=O)[nH]1,0.8 mg/kg
6,C=CCOc1ccccc1-c1ncc(C(=O)OCC)c(=O)[nH]1,0.5 mg/kg
7,CCCCOc1ccccc1-c1ncc(C(=O)OCC)c(=O)[nH]1,0.5 mg/kg
8,CCOC(=O)c1cnc(-c2cc([N+](=O)[O-])cc([N+](=O)[O-])c2OCC)[nH]c1=O,> 50 mg/kg
9,CCOc1ccccc1-c1ncc(C(=O)O)c(OC)n1,> 5 mg/kg
10,O=C(O)c1cnc(-c2ccc(C(F)(F)F)cc2)[nH]c1=O,> 5 mg/kg
11,CCOC(=O)c1cnc(-c2ccccc2OCC2CC2)[nH]c1=O,0.3 mg/kg
12,CCOC(=O)c1cnc(-c2ccccc2)n(C)c1=O,> 5 mg/kg
13,CCOC(=O)c1cnc(-c2cc(S(=O)(=O)N(C)C(C)C)ccc2OCC)[nH]c1=O,> 10 mg/kg
14,CCOC(=O)c1cnc(-c2ccc(OC)cc2)[nH]c1=O,30 mg/kg
15,CCCOc1ccccc1-c1ncc(C(=O)O)c(=O)[nH]1,0.9 mg/kg
16,C=CCc1cccc(-c2ncc(C(=O)O)c(=O)[nH]2)c1O,> 0.5 mg/kg
17,CCSc1ccccc1-c1ncc(C(=O)O)c(=O)[nH]1,25 mg/kg
18,CCOC(=O)c1cnc(-c2cc(OC)ccc2OCC)[nH]c1=O,0.3 mg/kg
19,CCOc1ccc(N)cc1-c1ncc(C(=O)O)c(=O)[nH]1,1.2 mg/kg
20,CCCOc1ccc(OC)cc1-c1ncc(C(=O)O)c(=O)[nH]1,0.3 mg/kg
21,CCOC(=O)c1cnc(-c2ccccc2SC)[nH]c1=O,> 25 mg/kg
22,CCCCCOc1ccccc1-c1ncc(C(=O)O)c(=O)[nH]1,3 mg/kg

row,Structure (SMILES),ED50
1,CCOc1ccccc1-c1ncc(C(=O)O)c(=O)[nH]1,0.5 mg/kg
2,CCOC(=O)c1cnc(-c2ccccc2)nc1O,> 20 mg/kg
3,CC(C)COc1ccccc1-c1ncc(C(=O)O)c(=O)[nH]1,0.5 mg/kg
4,CCOC(=O)c1cnc(-c2ccccc2O)[nH]c1=O,5 mg/kg
5,CCOC(=O)c1cnc(-c2ccccc2OC(C)C)[nH]c1=O,2 mg/kg
6,CCOc1ccc([N+](=O)[O-])cc1-c1ncc(C(=O)O)c(=O)[nH]1,25 mg/kg
7,CCOC(=O)c1cnc(-c2ccccc2SCC)[nH]c1=O,> 5 mg/kg
8,O=C(O)c1cnc(-c2ccccc2OCC2CC2)[nH]c1=O,0.1 mg/kg
9,CCOC(=O)c1cnc(-c2cc([N+](=O)[O-])ccc2OCC)[nH]c1=O,5 mg/kg
10,CCCOc1ccc(OC)cc1-c1ncc(C(=O)OCC)c(=O)[nH]1,0.7 mg/kg
11,CCOC(=O)c1cnc(-c2ccccc2OCC)[nH]c1=O,2 mg/kg
12,CCOC(=O)c1cnc(-c2ccccc2Cl)[nH]c1=O,5 mg/kg
13,CCC(C)Oc1ccccc1-c1ncc(C(=O)O)c(=O)[nH]1 (configuration not stated),0.5 mg/kg
14,CCOC(=O)C(=O)Nc1ccc(OCC)c(-c2ncc(C(=O)OCC)c(=O)[nH]2)c1,5 mg/kg
15,CCOc1ccc(N(C)C)cc1-c1ncc(C(=O)O)c(=O)[nH]1,0.3 mg/kg
16,CCOc1ccc(S(=O)(=O)N(CC)CC)cc1-c1ncc(C(=O)O)c(=O)[nH]1,40 mg/kg
17,O=C(O)c1cnc(-c2ccc(Cl)cc2)[nH]c1=O,5 mg/kg
18,O=C(O)c1cnc(-c2cccc(C(F)(F)F)c2)[nH]c1=O,33 mg/kg
19,O=C(O)c1cnc(-c2ccccc2O)[nH]c1=O,> 5 mg/kg
20,CCOC(=O)c1cnc(-c2ccc(OC)cc2OC)[nH]c1=O,5 mg/kg
21,CCOC(=O)c1cnc(-c2cc(OC)ccc2OC)[nH]c1=O,5 mg/kg
22,CCOC(=O)c1cnc(-c2ccccc2OCc2ccccc2)[nH]c1=O,> 5 mg/kg

# Test system: Rattus norvegicus
# Test: Antiallergic activity in po dosed Sprague-Dawley rat passive cutaneous analphylaxis model assessed as inhibition of allergic response administered 30 mins prior to antigen challenge
# Format: functional
# Settings: read-out: ID50 (the source's name)
# Outline: (§2)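 Male Sprague-Dawley rat passive cutaneous anaphylaxis (modified Ovary method), with a 24 h sensitization-to-challenge interval. The agent was dissolved in saline and given iv at the time of antigen challenge or po 30 min before challenge. The dose inhibiting the response by 50% was determined; significance was p ≤ 0.05 by Student's t test.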
row,Structure (SMILES),ED50
1,O=C([O-])c1cc(=O)c2c(OCC(O)COc3cccc4oc(C(=O)[O-])cc(=O)c34)cccc2o1.[Na+].[Na+] [CROMOLYN SODIUM],≥ 30 mg/kg

# Test system: Rattus norvegicus
# Test: Antiallergic activity in iv dosed Sprague-Dawley rat passive cutaneous analphylaxis model assessed as inhibition of allergic response administered at the time of antigen challenge
# Format: functional
# Settings: read-out: ID50 (the source's name)
# Outline: as §2
row,Structure (SMILES),ED50
1,O=C([O-])c1cc(=O)c2c(OCC(O)COc3cccc4oc(C(=O)[O-])cc(=O)c34)cccc2o1.[Na+].[Na+] [CROMOLYN SODIUM],0.3 mg/kg

# Test system: Rattus norvegicus
# Test: Antiallergic activity in iv dosed Sprague-Dawley rat passive cutaneous analphylaxis model assessed as inhibition of allergic response administered 1 min prior to antigen challenge
# Format: functional
# Settings: read-out: ID50 (the source's name)
# Outline: as §1
row,Structure (SMILES),ED50
1,CCOC(=O)c1cn(C)c(-c2ccccc2OCC)nc1=O,> 1 mg/kg
2,CCOc1ccccc1-c1ncc(C(=O)O)c(=O)[nH]1,0.07 mg/kg
